Measured values published in ChEMBL document CHEMBL4715736, “Identification of anticancer agents based on the thieno[2,3-b]pyridine and 1H-pyrazole molecular scaffolds” (2016).

What was measured:
Format in all cases: functional
[1] = tested on: OVCAR-3; test: Growth inhibition of human OVCAR-3 cells assessed as cell growth at 100 uM incubated for 48 hrs by sulforhodamine B assay relative to control; details: read-out: Activity
[2] = tested on: NCI-H226; test: Growth inhibition of human NCI-H226 cells assessed as cell growth at 0.1 uM incubated for 48 hrs by sulforhodamine B assay relative to control; details: read-out: Activity
[3] = tested on: K562; test: Growth inhibition of human K562 cells assessed as cell growth at 0.01 uM incubated for 48 hrs by sulforhodamine B assay relative to control; details: read-out: Activity
[4] = tested on: NCI-H522; test: Growth inhibition of human NCI-H522 cells assessed as cell growth at 100 uM incubated for 48 hrs by sulforhodamine B assay relative to control; details: read-out: Activity
[5] = tested on: COLO 205; test: Growth inhibition of human COLO 205 cells incubated for 48 hrs by sulforhodamine B assay
In short: (§1)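 NCI Developmental Therapeutics Program NCI60 panel. Compounds that were active in the 10 µM one-dose screen went on to dose–response testing. Growth at each concentration is expressed relative to untreated control (100%). GI50 (concentration giving 50% of maximal inhibition of proliferation) and TGI (concentration giving total growth inhibition) were derived from the curves.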

[6] = tested on: SF-268; test: Growth inhibition of human SF-268 cells assessed as cell growth at 100 uM incubated for 48 hrs by sulforhodamine B assay relative to control; details: read-out: Activity
[7] = tested on: RXF 393; test: Growth inhibition of human RXF 393 cells assessed as cell growth at 1 uM incubated for 48 hrs by sulforhodamine B assay relative to control; details: read-out: Activity
[8] = tested on: MDA-MB-468; test: Growth inhibition of human MDA-MB-468 cells assessed as cell growth at 100 uM incubated for 48 hrs by sulforhodamine B assay relative to control; details: read-out: Activity
[9] = tested on: M14; test: Growth inhibition of human M14 cells assessed as cell growth at 100 uM incubated for 48 hrs by sulforhodamine B assay relative to control; details: read-out: Activity
[10] = tested on: DU-145; test: Growth inhibition of human DU-145 cells incubated for 48 hrs by sulforhodamine B assay; details: for CC50: read-out: LC50 (the source's name); in short: as §1
[11] = tested on: T47D; test: Growth inhibition of human T47D cells assessed as cell growth at 100 uM incubated for 48 hrs by sulforhodamine B assay relative to control; details: read-out: Activity
[12] = tested on: MOLT-4; test: Growth inhibition of human MOLT-4 cells assessed as cell growth at 100 uM incubated for 48 hrs by sulforhodamine B assay relative to control; details: read-out: Activity
[13] = tested on: UO-31; test: Growth inhibition of human UO-31 cells assessed as cell growth at 100 uM incubated for 48 hrs by sulforhodamine B assay relative to control; details: read-out: Activity
[14] = tested on: Hs-578T; test: Growth inhibition of human Hs-578T cells assessed as cell growth at 1 uM incubated for 48 hrs by sulforhodamine B assay relative to control; details: read-out: Activity
[15] = tested on: Hs-578T; test: Growth inhibition of human Hs-578T cells assessed as cell growth at 0.1 uM incubated for 48 hrs by sulforhodamine B assay relative to control; details: read-out: Activity
[16] = tested on: ACHN; test: Growth inhibition of human ACHN cells assessed as cell growth at 0.01 uM incubated for 48 hrs by sulforhodamine B assay relative to control; details: read-out: Activity
[17] = tested on: UO-31; test: Growth inhibition of human UO-31 cells incubated for 48 hrs by sulforhodamine B assay; details: for CC50: read-out: LC50 (the source's name)
In short: (§2)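 NCI DTP 60-line human tumour panel. Dose-response curves were run only for ligands active in the initial 10 µM screen. GI50 (concentration giving 50% of maximal inhibition of proliferation) and TGI (concentration giving total growth inhibition) were derived from these curves.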

[18] = tested on: SK-MEL-2; test: Growth inhibition of human SK-MEL-2 cells assessed as cell growth at 1 uM incubated for 48 hrs by sulforhodamine B assay relative to control; details: read-out: Activity
[19] = tested on: OVCAR-5; test: Growth inhibition of human OVCAR-5 cells incubated for 48 hrs by sulforhodamine B assay; details: for CC50: read-out: LC50 (the source's name); in short: as §2
[20] = tested on: OVCAR-8; test: Growth inhibition of human OVCAR-8 cells assessed as cell growth at 0.1 uM incubated for 48 hrs by sulforhodamine B assay relative to control; details: read-out: Activity
[21] = tested on: BT-549; test: Growth inhibition of human BT-549 cells incubated for 48 hrs by sulforhodamine B assay; details: for CC50: read-out: LC50 (the source's name); in short: as §1
[22] = tested on: LOX IMVI; test: Growth inhibition of human LOX IMVI cells assessed as cell growth at 1 uM incubated for 48 hrs by sulforhodamine B assay relative to control; details: read-out: Activity
[23] = tested on: OVCAR-5; test: Growth inhibition of human OVCAR-5 cells assessed as cell growth at 1 uM incubated for 48 hrs by sulforhodamine B assay relative to control; details: read-out: Activity
[24] = tested on: TK-10; test: Growth inhibition of human TK-10 cells incubated for 48 hrs by sulforhodamine B assay; details: for CC50: read-out: LC50 (the source's name); in short: as §2
[25] = tested on: A549; test: Growth inhibition of human A549/ATCC cells assessed as cell growth at 1 uM incubated for 48 hrs by sulforhodamine B assay relative to control; details: read-out: Activity; in short: as §1
[26] = tested on: Malme-3M; test: Growth inhibition of human Malme-3M cells assessed as cell growth at 0.1 uM incubated for 48 hrs by sulforhodamine B assay relative to control; details: read-out: Activity
[27] = tested on: OVCAR-8; test: Growth inhibition of human OVCAR-8 cells assessed as cell growth at 1 uM incubated for 48 hrs by sulforhodamine B assay relative to control; details: read-out: Activity
[28] = tested on: NCI-H226; test: Growth inhibition of human NCI-H226 cells assessed as cell growth at 100 uM incubated for 48 hrs by sulforhodamine B assay relative to control; details: read-out: Activity
[29] = tested on: NCI-H460; test: Growth inhibition of human NCI-H460 cells assessed as cell growth at 0.01 uM incubated for 48 hrs by sulforhodamine B assay relative to control; details: read-out: Activity
[30] = tested on: OVCAR-3; test: Growth inhibition of human OVCAR-3 cells assessed as cell growth at 0.1 uM incubated for 48 hrs by sulforhodamine B assay relative to control; details: read-out: Activity
[31] = tested on: RXF 393; test: Growth inhibition of human RXF 393 cells assessed as cell growth at 0.1 uM incubated for 48 hrs by sulforhodamine B assay relative to control; details: read-out: Activity
[32] = tested on: UO-31; test: Growth inhibition of human UO-31 cells assessed as cell growth at 0.1 uM incubated for 48 hrs by sulforhodamine B assay relative to control; details: read-out: Activity
[33] = tested on: UACC-62; test: Growth inhibition of human UACC-62 cells incubated for 48 hrs by sulforhodamine B assay; in short: as §2
[34] = tested on: PC-3; test: Growth inhibition of human PC-3 cells incubated for 48 hrs by sulforhodamine B assay; in short: as §2
[35] = tested on: NCI-H23; test: Growth inhibition of human NCI-H23 cells incubated for 48 hrs by sulforhodamine B assay
In short: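 NCI60 panel at the NCI Developmental Therapeutics Program. Only compounds active in the 10 µM screen went to dose-response testing. GI50, the concentration giving 50% of maximal inhibition of proliferation, and TGI, the concentration giving total growth inhibition, were derived from the dose-response curves.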

CCc1ccccc1NC(=O)c1sc2nc3c(cc2c1N)C(=O)CCC3
growth at 100 µM [1]: -36% | growth at 0.1 µM [2]: 86% | growth at 0.01 µM [3]: 104% | growth at 100 µM [4]: 19% | GI50 [5]: 0.252 µM | LC50 (concentration killing 50% of cells) [5]: > 100 µM | TGI [5]: 19.8 µM | growth at 100 µM [6]: 12% | growth at 1 µM [7]: -8% | growth at 100 µM [8]: -8% | growth at 100 µM [9]: 7% | GI50 [10]: 0.499 µM | TGI [10]: > 100 µM | CC50 [10]: > 100 µM | growth at 100 µM [11]: -5% | growth at 100 µM [12]: 31% | growth at 100 µM [13]: 18% | growth at 1 µM [14]: 18% | growth at 0.1 µM [15]: 80% | growth at 0.01 µM [16]: 93% | GI50 [17]: 14.8 µM | TGI [17]: > 100 µM | CC50 [17]: > 100 µM | growth at 1 µM [18]: 31% | GI50 [19]: 0.0392 µM | TGI [19]: > 100 µM | CC50 [19]: > 100 µM | growth at 0.1 µM [20]: 97% | GI50 [21]: 27.4 µM | TGI [21]: > 100 µM | CC50 [21]: > 100 µM | growth at 1 µM [22]: 39% | growth at 1 µM [23]: 50% | GI50 [24]: 23.2 µM | TGI [24]: > 100 µM | CC50 [24]: > 100 µM | growth at 1 µM [25]: 39% | growth at 0.1 µM [26]: 84% | growth at 1 µM [27]: 60% | growth at 100 µM [28]: 18% | growth at 0.01 µM [29]: 100% | growth at 0.1 µM [30]: 100% | growth at 0.1 µM [31]: 66% | growth at 0.1 µM [32]: 85%

Cc1ccc(NC(=O)c2sc3nc4c(cc3c2N)C(=O)CCC4)cc1C
growth at 100 µM [1]: -23% | growth at 0.1 µM [2]: 88% | growth at 0.01 µM [3]: 114% | growth at 100 µM [4]: -13% | GI50 [5]: 0.272 µM | LC50 (concentration killing 50% of cells) [5]: ≥ 100 µM | TGI [5]: 11.4 µM | growth at 100 µM [6]: 14% | growth at 1 µM [7]: -11% | growth at 100 µM [8]: -1% | growth at 100 µM [9]: 4% | GI50 [10]: 0.602 µM | TGI [10]: > 100 µM | CC50 [10]: > 100 µM | growth at 100 µM [11]: -13% | growth at 100 µM [12]: -6% | growth at 100 µM [13]: 16% | growth at 1 µM [14]: 16% | growth at 0.1 µM [15]: 88% | growth at 0.01 µM [16]: 98% | GI50 [17]: 0.0505 µM | TGI [17]: > 100 µM | CC50 [17]: > 100 µM | growth at 1 µM [18]: 22% | GI50 [19]: 2.29 µM | TGI [19]: > 100 µM | CC50 [19]: > 100 µM | growth at 0.1 µM [20]: 100% | TGI [21]: > 100 µM | CC50 [21]: > 100 µM | growth at 1 µM [22]: 42% | growth at 1 µM [23]: 66% | TGI [24]: > 100 µM | CC50 [24]: > 100 µM | growth at 1 µM [25]: 40% | growth at 0.1 µM [26]: 86% | growth at 1 µM [27]: 68% | growth at 100 µM [28]: 36% | growth at 0.01 µM [29]: 102% | growth at 0.1 µM [30]: 101% | growth at 0.1 µM [31]: 82% | growth at 0.1 µM [32]: 81%

CCc1cccc(C)c1NC(=O)c1sc2nc3c(cc2c1N)C(=O)CCC3
growth at 100 µM [1]: -50% | growth at 0.1 µM [2]: 94% | growth at 0.01 µM [3]: 92% | GI50 [5]: 0.278 µM | growth at 100 µM [6]: 5% | growth at 1 µM [7]: -12% | growth at 100 µM [8]: -18% | growth at 100 µM [9]: -17% | GI50 [10]: 0.454 µM | TGI [10]: > 100 µM | CC50 [10]: > 100 µM | growth at 100 µM [11]: -10% | GI50 [33]: 0.556 µM | LC50 [33]: > 100 µM | TGI [33]: > 100 µM | growth at 100 µM [12]: -9% | growth at 100 µM [13]: 12% | growth at 1 µM [14]: 20% | growth at 0.1 µM [15]: 90% | growth at 0.01 µM [16]: 94% | GI50 [17]: 0.0982 µM | TGI [17]: ≥ 100 µM | CC50 [17]: > 100 µM | GI50 [34]: 0.454 µM | TGI [34]: > 100 µM | CC50 ([34]; read-out: LC50 (the source's name)): > 100 µM | GI50 [19]: 2.6 µM | TGI [19]: > 100 µM | CC50 [19]: > 100 µM | growth at 0.1 µM [20]: 97% | growth at 1 µM [22]: 43% | growth at 1 µM [23]: 59% | growth at 1 µM [25]: 37% | growth at 0.1 µM [26]: 86% | growth at 1 µM [27]: 62% | growth at 100 µM [28]: 8% | growth at 0.01 µM [29]: 101% | growth at 0.1 µM [30]: 104% | GI50 [35]: 0.733 µM | LC50 (50% lethal concentration) [35]: > 100 µM | TGI [35]: > 100 µM | growth at 0.1 µM [31]: 74% | growth at 0.1 µM [32]: 82%
